For 24 compounds, inhibition and IC50 results are on record in ChEMBL document CHEMBL1817649, “Structure-guided design and synthesis of P1' position 1-phenylcycloalkylamine-derived pentapeptidic BACE1 inhibitors” (Bioorg Med Chem, 2011).

The target of experiment [1] is T1, Beta-secretase 1 (Homo sapiens, UniProt P56817). As to the kind of experiment: Inhibition of human recombinant BACE1 at 2 uM by FRET assay. The procedure, abridged: (§1)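 Single-point screen of BACE1 inhibition, run first at the higher concentration and then at the lower one. Read-out is percent inhibition.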
T1 sequence (P56817 whole entry): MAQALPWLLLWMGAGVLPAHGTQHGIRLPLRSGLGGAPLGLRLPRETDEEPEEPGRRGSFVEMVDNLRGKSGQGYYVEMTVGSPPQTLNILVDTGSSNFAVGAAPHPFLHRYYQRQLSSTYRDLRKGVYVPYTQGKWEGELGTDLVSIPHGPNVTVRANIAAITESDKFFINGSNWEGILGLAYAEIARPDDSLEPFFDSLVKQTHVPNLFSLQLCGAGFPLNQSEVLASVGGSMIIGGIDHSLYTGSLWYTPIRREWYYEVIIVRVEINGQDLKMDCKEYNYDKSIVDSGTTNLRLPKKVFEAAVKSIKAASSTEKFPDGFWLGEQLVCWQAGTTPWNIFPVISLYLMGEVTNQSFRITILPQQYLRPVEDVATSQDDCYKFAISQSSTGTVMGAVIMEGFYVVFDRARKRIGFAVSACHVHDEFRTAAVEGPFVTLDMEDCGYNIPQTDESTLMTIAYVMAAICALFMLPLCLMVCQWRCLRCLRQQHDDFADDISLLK
In experiment [2] the target is T1, Beta-secretase 1. As to the kind of experiment: Inhibition of human recombinant BACE1 by FRET assay.
Experiment [3] deals with T1, Beta-secretase 1. The experiment in a line: Inhibition of human recombinant BACE1 at 0.2 uM by FRET assay. The procedure, abridged: as §1

Broadly, the inhibition is the percentage by which the read-out fell short of the control. As a reminder, the IC50 is the concentration needed to halve the response being measured. For the compound `CC(C)[C@H](NC(=O)[C@@H](N)CNC(=O)c1[nH]c(=O)[nH]c(=O)c1F)C(=O)N[C@@H](CC1CCCCC1)C(=O)N[C@@H](Cc1ccccc1)[C@@H](O)C(=O)NC1(c2ccccc2)CCCCC1`, the results for the inhibition on Beta-secretase 1 [1] and at Beta-secretase 1 [3] were 97% and 77%, respectively. Further, the IC50 at Beta-secretase 1 [2] was found to be 40.6 nM.

As to `CC(C)[C@H](NC(=O)[C@@H](N)CNC(=O)c1[nH]c(=O)[nH]c(=O)c1F)C(=O)N[C@@H](CC1CCCCC1)C(=O)N[C@@H](Cc1ccccc1)[C@@H](O)C(=O)NC(C)(C)c1ccccc1`, the inhibition was determined as 98% on Beta-secretase 1 [1] and 78% at Beta-secretase 1 [3]. Besides, the 50% inhibitory concentration (IC50) at Beta-secretase 1 [2] stood at 31.9 nM.

For the compound `CC(C)C[C@H](NC(=O)[C@@H](NC(=O)[C@@H](N)CNC(=O)c1cc(O)ccc1O)C(C)C)C(=O)N[C@@H](Cc1ccccc1)[C@@H](O)C(=O)N[C@@H](C)c1ccccc1`, the inhibition came out at 88% at Beta-secretase 1 [1] and 47% at Beta-secretase 1 [3].

On to `CC(C)C[C@H](NC(=O)[C@@H](NC(=O)[C@@H](N)CNC(=O)c1[nH]c(=O)[nH]c(=O)c1F)C(C)C)C(=O)N[C@@H](Cc1ccccc1)[C@@H](O)C(=O)NC1(c2ccccc2)CCN(Cc2ccccc2)CC1`, for which the inhibition at Beta-secretase 1 [1] worked out at 93%; on Beta-secretase 1 [3] it was 59%.

As to `CC(C)[C@H](NC(=O)[C@@H](N)CNC(=O)c1cc(O)ccc1O)C(=O)N[C@@H](CC1CCCCC1)C(=O)N[C@@H](Cc1ccccc1)[C@@H](O)C(=O)NC(C)(C)c1ccccc1`, the inhibition at Beta-secretase 1 [1] is 89%; on Beta-secretase 1 [3], 49%.

In the case of `CC(C)[C@H](NC(=O)[C@@H](N)CNC(=O)c1cc(O)ccc1O)C(=O)N[C@@H](CC1CCCCC1)C(=O)N[C@@H](Cc1ccccc1)[C@@H](O)C(=O)NC1(c2ccccc2)CCCCC1`, the inhibition is 87% on Beta-secretase 1 [1] and 46% on Beta-secretase 1 [3].

Consider `CC(C)[C@H](NC(=O)[C@@H](N)CNC(=O)c1[nH]c(=O)[nH]c(=O)c1F)C(=O)N[C@@H](CC1CCCCC1)C(=O)N[C@@H](Cc1ccccc1)[C@@H](O)C(=O)N[C@@H](C)c1ccccc1`, for which the inhibition was 98% on Beta-secretase 1 [1] and 80% at Beta-secretase 1 [3]. Besides, the IC50 at Beta-secretase 1 [2] was 24.2 nM.

As for `CC(C)C[C@H](NC(=O)[C@@H](NC(=O)[C@@H](N)CNC(=O)c1[nH]c(=O)[nH]c(=O)c1F)C(C)C)C(=O)N[C@@H](Cc1ccccc1)[C@@H](O)C(=O)N[C@@H](C)c1ccccc1`, the results for the inhibition on Beta-secretase 1 [1] and at Beta-secretase 1 [3] were 99% and 83%, respectively. The IC50 at Beta-secretase 1 [2] came out at 20.4 nM.

Regarding `CC(C)C[C@H](NC(=O)[C@@H](NC(=O)[C@@H](N)CNC(=O)c1cc(O)ccc1O)C(C)C)C(=O)N[C@@H](Cc1ccccc1)[C@@H](O)C(=O)NC1(c2ccccc2)CCN(Cc2ccccc2)CC1`, the inhibition on Beta-secretase 1 [1] stood at 59%.

With `CC(C)[C@H](NC(=O)[C@@H](N)CNC(=O)c1[nH]c(=O)[nH]c(=O)c1F)C(=O)N[C@@H](CC1CCCCC1)C(=O)N[C@@H](Cc1ccccc1)[C@@H](O)C(=O)NC1(c2ccccc2)CCCC1`, the results for the inhibition on Beta-secretase 1 [1] and on Beta-secretase 1 [3] were 98% and 84%, respectively. Also, the IC50 on Beta-secretase 1 [2] was 29 nM.

`CC(C)C[C@H](NC(=O)[C@@H](NC(=O)[C@@H](N)CNC(=O)c1cc(O)ccc1O)C(C)C)C(=O)N[C@@H](Cc1ccccc1)[C@@H](O)C(=O)NC1(c2ccccc2)CCCC1`: the values for the inhibition on Beta-secretase 1 [1] and on Beta-secretase 1 [3] were 90% and 58%, respectively.

`CC(C)C[C@H](NC(=O)[C@@H](NC(=O)[C@@H](N)CNC(=O)c1cc(O)ccc1O)C(C)C)C(=O)N[C@@H](Cc1ccccc1)[C@@H](O)C(=O)NC1(c2ccccc2)CCCCC1`: the inhibition amounted to 86% at Beta-secretase 1 [1] and 43% on Beta-secretase 1 [3].

With `CC(C)C[C@H](NC(=O)[C@@H](NC(=O)[C@@H](N)CNC(=O)c1[nH]c(=O)[nH]c(=O)c1F)C(C)C)C(=O)N[C@@H](Cc1ccccc1)[C@@H](O)C(=O)N[C@H](C)c1ccccc1`, the inhibition at Beta-secretase 1 [1] stood at 98%; at Beta-secretase 1 [3] it was 81%. The IC50 on Beta-secretase 1 [2] came to 34.8 nM.

As for `CC(C)[C@H](NC(=O)[C@@H](N)CNC(=O)c1cc(O)ccc1O)C(=O)N[C@@H](CC1CCCCC1)C(=O)N[C@@H](Cc1ccccc1)[C@@H](O)C(=O)N[C@@H](C)c1ccccc1`, the inhibition is 89% at Beta-secretase 1 [1] and 54% on Beta-secretase 1 [3].

On to `CC(C)C[C@H](NC(=O)[C@@H](NC(=O)[C@@H](N)CNC(=O)c1[nH]c(=O)[nH]c(=O)c1F)C(C)C)C(=O)N[C@@H](Cc1ccccc1)[C@@H](O)C(=O)NC(C)(C)c1ccccc1`, for which the inhibition on Beta-secretase 1 [1] was 98%; at Beta-secretase 1 [3], 83%. On Beta-secretase 1 [2], the half-inhibitory concentration (IC50) turned out to be 27 nM.

For `CC(C)[C@H](NC(=O)[C@@H](N)CNC(=O)c1[nH]c(=O)[nH]c(=O)c1F)C(=O)N[C@@H](CC1CCCCC1)C(=O)N[C@@H](Cc1ccccc1)[C@@H](O)C(=O)NC1(c2ccccc2)CCN(Cc2ccccc2)CC1`, the figures for the inhibition at Beta-secretase 1 [1] and at Beta-secretase 1 [3] were 95% and 64%, respectively.

As for `CC(C)[C@H](NC(=O)[C@@H](N)CNC(=O)c1cc(O)ccc1O)C(=O)N[C@@H](CC1CCCCC1)C(=O)N[C@@H](Cc1ccccc1)[C@@H](O)C(=O)NC1(c2ccccc2)CCCC1`, the inhibition at Beta-secretase 1 [1] was determined as 89%; on Beta-secretase 1 [3], 58%.

Take `CC(C)C[C@H](NC(=O)[C@@H](NC(=O)[C@@H](N)CNC(=O)c1[nH]c(=O)[nH]c(=O)c1F)C(C)C)C(=O)N[C@@H](Cc1ccccc1)[C@@H](O)C(=O)NC1(c2ccccc2)CCCC1`: the inhibition at Beta-secretase 1 [1] was determined as 99%; on Beta-secretase 1 [3] it was 86%. The IC50 on Beta-secretase 1 [2] worked out at 11.6 nM.

`CC(C)C[C@H](NC(=O)[C@@H](NC(=O)[C@@H](N)CNC(=O)c1cc(O)ccc1O)C(C)C)C(=O)N[C@@H](Cc1ccccc1)[C@@H](O)C(=O)NC(C)(C)c1ccccc1`: the results for the inhibition on Beta-secretase 1 [1] and at Beta-secretase 1 [3] were 88% and 44%, respectively.

With `CC(C)[C@H](NC(=O)[C@@H](N)CNC(=O)c1cc(O)ccc1O)C(=O)N[C@@H](CC1CCCCC1)C(=O)N[C@@H](Cc1ccccc1)[C@@H](O)C(=O)NC1(c2ccccc2)CCN(Cc2ccccc2)CC1`, the inhibition at Beta-secretase 1 [1] worked out at 57%.

Regarding `CC(C)C[C@H](NC(=O)[C@@H](NC(=O)[C@@H](N)CNC(=O)c1[nH]c(=O)[nH]c(=O)c1F)C(C)C)C(=O)N[C@@H](Cc1ccccc1)[C@@H](O)C(=O)NC1(c2ccccc2)CCCCC1`, the inhibition came out at 98% on Beta-secretase 1 [1] and 85% at Beta-secretase 1 [3]. Further, the IC50 at Beta-secretase 1 [2] was 24.8 nM.

For `CC(C)C[C@H](NC(=O)[C@@H](NC(=O)[C@@H](N)CNC(=O)c1cc(O)ccc1O)C(C)C)C(=O)N[C@@H](Cc1ccccc1)[C@@H](O)C(=O)N[C@H](C)c1ccccc1`, the inhibition on Beta-secretase 1 [1] is 87%; on Beta-secretase 1 [3], 44%.

Turning to `CC(C)[C@H](NC(=O)[C@@H](N)CNC(=O)c1cc(O)ccc1O)C(=O)N[C@@H](CC1CCCCC1)C(=O)N[C@@H](Cc1ccccc1)[C@@H](O)C(=O)N[C@H](C)c1ccccc1`, the inhibition stood at 88% at Beta-secretase 1 [1] and 51% on Beta-secretase 1 [3].

In the case of `CC(C)[C@H](NC(=O)[C@@H](N)CNC(=O)c1[nH]c(=O)[nH]c(=O)c1F)C(=O)N[C@@H](CC1CCCCC1)C(=O)N[C@@H](Cc1ccccc1)[C@@H](O)C(=O)N[C@H](C)c1ccccc1`, the inhibition at Beta-secretase 1 [1] amounted to 98%; at Beta-secretase 1 [3], 79%. Further, at Beta-secretase 1 [2], the concentration for half-maximal inhibition (IC50) turned out to be 39.6 nM.
